Source: ChEMBL document CHEMBL3400028, “Evaluation of Aconitum diterpenoid alkaloids as antiproliferative agents” (2015)

Assays:
Format in all cases: functional
A549 = test: Antiproliferative activity against human A549 cells by sulforhodamine B assay
How it was run: (§1)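 Cells in RPMI 1640 (25 mM HEPES, 2 mM L-glutamine, 10% heat-inactivated FBS, antibiotics) at 37 °C, 5% CO2. Seeded at 3–5 × 10³/well with graded concentrations, paclitaxel as assay control, for 72 h. TCA-fixed, stained with 0.04% SRB, dye dissolved in 10 mM Tris, A515 read. GI50 is the concentration halving absorbance versus untreated cells; three or more experiments.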

DU-145 = test: Antiproliferative activity against human DU145 cells by sulforhodamine B assay; how it was run: as §1
KB = test: Antiproliferative activity against human KB cells by sulforhodamine B assay; how it was run: as §1
[1] = Antiproliferative activity against multidrug-resistant P-gp expressing human KBVIN cells by sulforhodamine B assay
How it was run: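 Vincristine-resistant KB subline kept in 100 nM vincristine, then grown 7–10 days without it before testing. RPMI 1640 with 10% FBS, 37 °C, 5% CO2. 3–5 × 10³ cells/well exposed 72 h to a concentration series, paclitaxel as assay control. SRB staining after TCA fixation, A515 read. GI50 is the 50% absorbance reduction versus untreated cells; three or more experiments.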

[2] = Selectivity ratio of GI50 for human KB cells to GI50 for multidrug-resistant P-gp expressing human KBVIN cells
How it was run: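 Ratio of GI50 in parental KB to GI50 in P-gp-overexpressing KB-VIN. […] KB-VIN cells were grown 7–10 days without vincristine before the assay.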

| SMILES | GI50 (A549) [µM] | GI50 (DU-145) [µM] | GI50 (KB) [µM] | GI50 [1] [µM] | RatioGI50 [2] |
| --- | --- | --- | --- | --- | --- |
| COC[C@]12CN(C)C3[C@@H]4[C@H](OC)[C@H]1[C@@]3([C@@H](OC)C[C@H]2OC(C)=O)[C@@H]1C[C@@]2(O)[C@H](OC(=O)c3ccccc3)[C@@H]1[C@]4(OC(C)=O)[C@@H](O)[C@@H]2OC | > 20 | > 20 | > 20 | > 20 | >20 |
| CCN1C[C@]2(COC)[C@H](O)C[C@H](OC)[C@]34C1[C@H]([C@H](OC)[C@H]23)[C@]1(OC(C)=O)[C@H]2[C@@H](OC(=O)c3ccc(OC)cc3)[C@](O)(C[C@H]24)[C@@H](OC)[C@@H]1O | > 20 | > 20 | > 20 | > 20 | >20 |
| CCN1C[C@@]2(COC)[C@H]3[C@@H](OC)C=C4[C@H]5[C@@H](OC(=O)c6ccc(OC)cc6)[C@](O)(C[C@H]5[C@@]35C1O[C@@H]2C[C@@H]5OC)[C@@H](OC)[C@@H]4O | > 20 | > 20 | > 20 | > 20 | >20 |
| CCN1C[C@@]2(COC)[C@H]3[C@@H](OC)[C@H]4C1[C@]3([C@@H](OC)C[C@H]2OC(C)=O)[C@@H]1C[C@@]2(O)[C@H](OC(=O)c3ccc(OC)cc3)[C@@H]1[C@]4(OC(C)=O)[C@@H](OC(C)=O)[C@@H]2OC | > 20 | > 20 | > 20 | > 20 | >20 |
| COC[C@]12CN(C)C3[C@@H]4[C@H](OC)[C@H]1[C@@]3([C@@H](OC)C[C@H]2O)[C@@H]1C[C@@]2(O)[C@H](OC(=O)c3ccccc3)[C@@H]1[C@]4(OC(C)=O)[C@@H](O)[C@@H]2OC | > 20 | > 20 | > 20 | > 20 | >20 |
| CCN1C[C@]2(COC)CC[C@H](O)[C@]34C1[C@@H]([C@H](OC)[C@H]23)[C@@]1(O)C[C@H](OC)[C@H]2C[C@@H]4[C@@H]1[C@H]2OC(=O)c1ccccc1 | > 20 | > 20 | > 20 | > 20 | >20 |
| CCN1C[C@]2(COC)[C@H](O)C[C@H](O)[C@]34C1[C@@](O)([C@@H](OC)[C@H]23)[C@@]1(O)C[C@H](OC)[C@H]2C[C@@H]4[C@@H]1[C@H]2O | > 20 | > 20 | > 20 | > 20 | >20 |
| CCN1C[C@]2(COC)[C@H](O)C[C@H](OC(C)=O)[C@]34C1[C@@](O)([C@@H](OC)[C@H]23)[C@@]1(O)C[C@H](OC)[C@H]2C[C@@H]4[C@@H]1[C@H]2O | > 20 | > 20 | > 20 | > 20 | >20 |
| CCN1C[C@]2(COC)[C@H](O)C[C@H](OC(C)=O)[C@]34C1[C@@](O)([C@@H](OC)[C@H]23)[C@@]1(O)C[C@H](OC)[C@H]2C[C@@H]4[C@@H]1[C@H]2OC(C)=O | > 20 | > 20 | > 20 | > 20 | >20 |
| CCN1C[C@]2(COC)[C@H](O)C[C@H](O)[C@]34C1[C@@](O)([C@@H](OC)[C@H]23)[C@@]1(O)C[C@H](OC)[C@H]2C[C@@H]4[C@@H]1[C@H]2OC(=O)c1ccccc1 | > 20 | > 20 | > 20 | > 20 | >20 |
| CCN1C[C@]2(COC)CC[C@H](O)[C@]34C1[C@@](O)([C@@H](OC)[C@H]23)[C@@]1(O)C[C@H](OC)[C@H]2C[C@@H]4[C@@H]1[C@H]2OC(C)=O | > 20 | > 20 | > 20 | > 20 | >20 |
| CCN1C[C@]2(COC)[C@H](O)C[C@H](OC)[C@@]34[C@@H]5C[C@@]6(O)[C@H](OC(=O)c7ccccc7)[C@@H]5[C@@](OC(C)=O)([C@@H]([C@H](OC)[C@H]23)[C@@H]14)[C@@H](O)[C@@H]6OC [ACONITINE] | > 20 | > 20 | > 20 | > 20 | >20 |
| C=C1[C@@H](OC(C)=O)[C@]23C[C@@H]1[C@@H](O)C[C@H]2[C@@]12C4C3C[C@@H]1[C@@]1(C)CC[C@H]2OC1N4CC [DEHYDROLUCIDUSCULINE] | > 20 | > 20 | > 20 | > 20 | >20 |
| CCN1C[C@]2(COC)CC[C@H](O)[C@]34C1[C@@](O)([C@@H](OC)[C@H]23)[C@@]1(O)C[C@H](OC)[C@H]2C[C@@H]4[C@@H]1[C@H]2OC [DELSOLINE] | > 20 | > 20 | > 20 | > 20 | >20 |
| CCN1C[C@]2(COC)CC[C@H](OC)[C@]34C1C([C@H](OC)[C@H]23)[C@]1(OC(C)=O)[C@H]2[C@@H](OC(=O)c3ccccc3)[C@](O)(C[C@H]24)[C@@H](OC)[C@@H]1O [DEOXYACONITINE] | > 20 | > 20 | > 20 | > 20 | >20 |
| CCN1C[C@]2(COC)CC[C@H](OC)[C@]34C1C([C@H](OC)[C@H]23)[C@]1(OC(C)=O)[C@H]2[C@@H](OC(=O)c3ccc(OC)cc3)[C@](O)(C[C@H]24)[C@@H](OC)[C@@H]1O [DEOXYJESACONITINE] | > 20 | > 20 | > 20 | > 20 | >20 |
| COC[C@]12CN(C)C3C4[C@H](OC)[C@H]1[C@@]3([C@@H](OC)C[C@H]2O)[C@@H]1C[C@@]2(O)[C@H](OC(=O)c3ccccc3)[C@@H]1[C@]4(OC)[C@@H](O)[C@@H]2OC [HOKBUSINE A] | > 20 | > 20 | > 20 | > 20 | >20 |
| COC[C@@]12CC[C@H](OC)[C@]34C(C([C@H](OC)[C@H]13)[C@]1(OC(C)=O)[C@H]3[C@@H](OC(=O)c5ccccc5)[C@](O)(C[C@H]34)[C@@H](OC)[C@@H]1O)N(C)C2 [HYPACONITINE] | > 20 | > 20 | > 20 | > 20 | >20 |
| CCN1C[C@]2(C)CC[C@H](O)[C@@]34C5C[C@@H]6[C@@H](OC)C[C@@](O)(C5[C@H]6O)[C@@H](CC23)C14 (stereo not given in full) [KARACOLINE] | > 20 | > 20 | > 20 | > 20 | >20 |
| C=C1[C@H]2C[C@H]3C4N5C[C@]6(C)CCC[C@]47[C@H]([C@H]2O)C3(CC5[C@H]67)[C@@H]1O [KOBUSINE] | > 20 | > 20 | > 20 | > 20 | >20 |
| CCN1C[C@]2(C)CC[C@H](OC)[C@@]34[C@@H]5C[C@H]6[C@H](OC)[C@@H]5[C@@]5(C[C@@H]6OC)OCO[C@@]5(C(=O)[C@H]23)[C@@H]14 [PACININE] | > 20 | > 20 | > 20 | > 20 | >20 |
